Series [1] has as its system CCRF-CEM. In words: Effective concentration against HIV-1-infected CEM cells in mice administered intraperitoneally. The class given is functional, cell-based. Particulars: Homo sapiens, in the assay text read “in vitro” for “in mice administered intraperitoneally”. An outline of the steps: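 Conjugates were given as micellar suspensions made by sonication, in HIV-1-infected CEM cells. EC50 is the concentration protecting infected cells by 50%. IC50 is the concentration reducing viable cell number by 50%.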

A short description of series [2]: Time taken to decrease plasma concentration to half of its initial concentration after intraperitoneal administration. The note with it: ip. The class given is ADME, organism-based. An outline of the steps: (§1)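 Female NIH-Swiss mice (25–30 g) received one dose of micellar conjugate ip at 394 mg/kg (equivalent to 100 mg/kg parent nucleoside), or the parent at 100 mg/kg ip. An iv arm gave 205 mg/kg conjugate or 50 mg/kg parent. Three mice were taken per time point up to 24 h. Serum nucleoside was measured by HPLC-UV at 260 nm. Analysis was noncompartmental, with t1/2 = 0.693/λz.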

Series [3] relates to CCRF-CEM. As to the kind of experiment: Ability to reduce viable cell number on HIV-1-infected CEM cells in vitro. Particulars: Homo sapiens.
A short description of series [4]: Pharmacokinetic parameter AUC in mice following a single dose intraperitoneal administration of the compound. Particulars: mouse, in vivo, ip.
Series [5] is described as follows: Time taken to decrease plasma concentration to half of its initial concentration after iv administration. It counts as ADME, organism-based.
Series [6] can be described thus: Time taken to decrease plasma concentration to half of its initial concentration after ip administration. The class given is ADME, organism-based. An outline of the steps:
as §1

Molecules are shown by their SMILES. Where only a bound is given, the exact number is not on record here.

Results on six compounds are retold here after ChEMBL document CHEMBL1129560, “Nucleoside conjugates. 15. Synthesis and biological activity of anti-HIV nucleoside conjugates of ether and thioether phospholipids” (J Med Chem, 1996).

Usually EC50 stands for the concentration giving half of the maximal effect. A word on the half-life: it is the time needed for the level to fall by half in the phase considered. One may read the IC50 as the concentration that inhibits the measured activity by half. A low value points to greater potency in that assay. Broadly, the AUC is concentration integrated over time. Regarding `CCCCCCCCCCCCCCCCCCSCC(COP(=O)([O-])OP(=O)([O-])OC[C@H]1O[C@@H](n2cc(C)c(=O)[nH]c2=O)C[C@@H]1N=[N+]=[N-])OC(=O)CCCCCCCCCCCCCCC.[Na+].[Na+]` (some centres not stated), the half-maximal effective concentration (EC50) with CCRF-CEM [1] is under 0.58 µM. For the same compound, the half-life in series [2] is 5.69 h. Also, in the series with CCRF-CEM [3], the concentration for half-maximal inhibition (IC50) amounted to 120 µM. In series [4], this compound displayed an AUC of 25800 ng·h/mL.

The compound `CCCCCCCCCCCCCCCCCCSCC(COP(=O)(O)OP(=O)(O)OC[C@@H]1CC[C@H](n2ccc(N)nc2=O)O1)OC(=O)CCCCCCCCCCCCCCC` (some centres not stated) yielded an EC50 in the series with CCRF-CEM [1] of 130 µM. For the same compound, it took 2800 µM to reach half-maximal inhibition with CCRF-CEM [3] (IC50).

Turning to `CCCCCCCCCCCCCCCCCCSCC(COP(=O)([O-])OP(=O)([O-])OC[C@H]1O[C@@H](n2ccc(=O)[nH]c2=O)C[C@@H]1N=[N+]=[N-])OC(=O)CCCCCCCCCCCCCCC.[Na+].[Na+]` (some centres not stated), in series [5], the half-life was 6.5 h. Also, the EC50 in the series with CCRF-CEM [1] is 17 µM. This compound displayed an IC50 with CCRF-CEM [3] of 380 µM.

In turn, `CCCCCCCCCCCCCCCC(=O)OC(COCCCCCCCCCCCCCC)COP(=O)(O)OP(=O)(O)OC[C@H]1O[C@@H](n2cc(C)c(=O)[nH]c2=O)C[C@@H]1N=[N+]=[N-]` (some centres not stated) gave an EC50 with CCRF-CEM [1] of 57 µM. The midpoint of inhibition in the series on CCRF-CEM [3], the IC50, lay at 14000 µM.

Consider `[N-]=[N+]=N[C@H]1C[C@H](n2ccc(=O)[nH]c2=O)O[C@@H]1CO` [NAVURIDINE], for which the half-life in series [5] was 0.89 h. The same compound displayed an AUC in series [4] of 42300 ng·h/mL.

`Cc1cn([C@H]2C[C@H](N=[N+]=[N-])[C@@H](CO)O2)c(=O)[nH]c1=O` [ZIDOVUDINE] had a half-life in series [6] of 0.28 h. Besides, the EC50 with CCRF-CEM [1] worked out at 0.186 µM. The same compound returned an IC50 in the series on CCRF-CEM [3] of 191 µM. Further, in series [4], the AUC stood at 175000 ng·h/mL.
